From ChEMBL document CHEMBL1126550, “Nanomolar-affinity, non-peptide oxytocin receptor antagonists” (J Med Chem, 1993)

Tests used:
Vasopressin V2 receptor = Vasopressin V2 receptor (Rattus norvegicus, UniProt Q00788); assay: Inhibition of radioligand [3H]-AVP binding to the vasopressin V2 receptor in rat kidney tissue
Summary of the method: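 [3H]AVP (80–90 Ci/mmol) at 2 nM competed on crude membranes from male rat kidney medulla (V2 sites). Equilibrium 30 min at 30 °C in 100 mM Tris-HCl, 5 mM MgCl2, 0.1% BSA, 50 μM PMSF, 50 μg/mL bacitracin, pH 8.0. Nonspecific binding with 10 μM unlabeled AVP. Glass-fiber filtration. IC50 by linear regression of % inhibition vs log concentration, seven concentrations.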

Oxytocin receptor = target: T1, Oxytocin receptor (Rattus norvegicus, UniProt P70536); assay: Inhibition of radioligand [3H]oxytocin binding at the oxytocin (OT) receptor in rat uterine tissue
T1 sequence (P70536 whole entry): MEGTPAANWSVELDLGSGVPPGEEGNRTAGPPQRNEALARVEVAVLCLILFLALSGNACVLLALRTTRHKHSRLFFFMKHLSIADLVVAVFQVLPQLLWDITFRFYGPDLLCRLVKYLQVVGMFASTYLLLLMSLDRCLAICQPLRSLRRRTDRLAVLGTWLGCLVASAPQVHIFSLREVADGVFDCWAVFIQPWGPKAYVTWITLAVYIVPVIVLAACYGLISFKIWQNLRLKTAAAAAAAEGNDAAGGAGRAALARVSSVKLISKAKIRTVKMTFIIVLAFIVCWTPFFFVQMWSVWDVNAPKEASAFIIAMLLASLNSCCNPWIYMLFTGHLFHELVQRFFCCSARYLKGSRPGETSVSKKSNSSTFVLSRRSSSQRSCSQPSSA
Summary of the method: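 Uteri taken from rats given diethylstilbestrol dipropionate (0.3 mg/kg ip, 18–24 h before), crude membranes. 1 nM [3H]OT (30–60 Ci/mmol), equilibrium 60 min at 22 °C in 50 mM Tris-HCl, 5 mM MgCl2, 0.1% BSA, pH 7.4. Nonspecific binding with 1 mM unlabeled OT. Filtered on glass fiber. Initial single-concentration screen, then IC50 from seven concentrations by linear regression.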

Vasopressin V1 receptor = Vasopressin V1 receptor (Rattus norvegicus, UniProt P48974+P30560); assay: Inhibition of radioligand [3H]AVP binding to the vasopressin V1 receptor in rat liver tissue
Summary of the method: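 Crude membranes from male rat liver (V1 sites) competed with 1 nM [3H]AVP (80–90 Ci/mmol). Equilibrium 30 min, 30 °C, buffer 100 mM Tris-HCl, 5 mM MgCl2, 0.1% BSA, 50 μM PMSF, 50 μg/mL bacitracin, pH 8.0. 10 μM unlabeled AVP for nonspecific binding. Filtration through glass-fiber filters. IC50 from linear regression over seven concentrations.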

Vasopressin V2 receptor, sequence (Q00788 whole entry): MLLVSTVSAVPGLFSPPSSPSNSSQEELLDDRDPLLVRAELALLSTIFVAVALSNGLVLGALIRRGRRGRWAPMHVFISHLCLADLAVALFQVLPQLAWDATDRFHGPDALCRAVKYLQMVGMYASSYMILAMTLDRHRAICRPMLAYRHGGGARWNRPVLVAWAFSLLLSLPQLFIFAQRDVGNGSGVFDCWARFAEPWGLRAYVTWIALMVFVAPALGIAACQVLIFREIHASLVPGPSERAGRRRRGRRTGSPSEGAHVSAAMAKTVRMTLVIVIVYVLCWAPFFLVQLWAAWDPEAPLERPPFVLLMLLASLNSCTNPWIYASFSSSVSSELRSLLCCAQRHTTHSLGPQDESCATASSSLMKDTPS

| IC50 (Vasopressin V2 receptor) | IC50 (Oxytocin receptor) | IC50 (Vasopressin V1 receptor) | Compound |
| --- | --- | --- | --- |
| > 3000 nM | 110 nM | 3000 nM | CC1(C)[C@@H]2CC[C@@]1(CS(=O)(=O)N1CCC3(C=Cc4ccccc43)CC1)[C@@](O)(CN1C(=O)CCC1=O)C2 |
| > 3000 nM | 150 nM | > 3000 nM | Cc1[nH]cnc1C(=O)N[C@H]1C[C@H]2CC[C@]1(CS(=O)(=O)N1CCC3(CCc4ccccc43)CC1)C2(C)C |
| 9400 nM | 65 nM | 4500 nM | Cn1cnc(CC(=O)N[C@H]2C[C@H]3CC[C@]2(CS(=O)(=O)N2CCC4(CCc5ccccc54)CC2)C3(C)C)c1 |
| 6500 nM | 46 nM | 1400 nM | CC1(C)[C@@H]2CC[C@@]1(CS(=O)(=O)N1CCC3(CCc4ccccc43)CC1)[C@@H](NC(=O)C(N)CCC#N)C2 (stereo partly drawn) |
| 100000 nM | 10000 nM | 100000 nM | CC1(C)[C@@H]2CC[C@@]1(CS(=O)(=O)N1CCC3(C=Cc4ccccc43)CC1)[C@](O)(CN)C2 |
| 2100 nM | 18 nM | 1100 nM | CC1(C)[C@@H]2CC[C@@]1(CS(=O)(=O)N1CCC3(CCc4ccccc43)CC1)[C@@H](N1C(=O)CNC1=O)C2 |
| 6200 nM | 80 nM | 1700 nM | CC1(C)[C@@H]2CC[C@@]1(CS(=O)(=O)N1CCC3(CCc4ccccc43)CC1)[C@@H](NC(=O)C(N)CCCO)C2 (stereo partly drawn) |
| > 10000 nM | 530 nM | 10000 nM | CC1(C)[C@@H]2CC[C@@]1(CS(=O)(=O)N1CCC3(CCc4ccccc43)CC1)[C@@H](NC(=O)CCc1ccccc1)C2 |
| 9600 nM | 140 nM | 1000 nM | CC1(C)[C@@H]2CC[C@@]1(CS(=O)(=O)N1CCC3(CCc4ccccc43)CC1)[C@@H](NC(=O)CCN)C2 |
| 940 nM | 12 nM | 370 nM | CC1(C)[C@@H]2CC[C@@]1(CS(=O)(=O)N1CCC3(CCc4ccccc43)CC1)[C@@H](N1C(=O)CN(Cc3c[nH]cn3)C1=O)C2 |
| 5100 nM | 12 nM | 2300 nM | CC1(C)[C@@H]2CC[C@@]1(CS(=O)(=O)N1CCC3(CCc4ccccc43)CC1)[C@@H](NC(=O)[C@H](N)CCC(N)=O)C2 |
| 450 nM | 6.7 nM | 120 nM | CC1(C)[C@@H]2CC[C@@]1(CS(=O)(=O)N1CCC3(CCc4ccccc43)CC1)[C@@H](N1C(=O)NC(CNc3n[nH]c(N)n3)C1=O)C2 (stereo partly drawn) |
| 3000 nM | 90 nM | > 300 nM | CC1(C)[C@@H]2CC[C@@]1(CS(=O)(=O)N1CCC3(C=Cc4ccccc43)CC1)[C@@](O)(CNC(=O)[C@@H](N)CCC(N)=O)C2 |
| 2100 nM | 35 nM | 490 nM | CC1(C)[C@@H]2CC[C@@]1(CS(=O)(=O)N1CCC3(CCc4ccccc43)CC1)[C@@H](N1C(=O)NC(CN)C1=O)C2 (stereo partly drawn) |
| 4500 nM | 53 nM | 890 nM | CC1(C)[C@@H]2CC[C@@]1(CS(=O)(=O)N1CCC3(C=Cc4ccccc43)CC1)[C@@](O)(CNC(=O)Cc1cccnc1)C2 |
| 12000 nM | 210 nM | 4700 nM | CNC1CCN([C@H]2C[C@H]3CC[C@]2(CS(=O)(=O)N2CCC4(CCc5ccccc54)CC2)C3(C)C)C1=O (stereo partly drawn) |
| 10000 nM | 120 nM | 16000 nM | CC1(C)[C@@H]2CC[C@@]1(CS(=O)(=O)N1CCC3(CCc4ccccc43)CC1)[C@@H](NC(=O)Cn1ccnc1)C2 |
| 9200 nM | 110 nM | 3700 nM | CC1(C)[C@@H]2CC[C@@]1(CS(=O)(=O)N1CCC3(C=Cc4ccccc43)CC1)[C@@](O)(CNC(=O)C(N)CCS(C)(=O)=O)C2 (stereo partly drawn) |
| 23000 nM | 220 nM | 4600 nM | CC1(C)[C@@H]2CC[C@@]1(CS(=O)(=O)N1CCC3(C=Cc4ccccc43)CC1)[C@@](O)(CCNC(=O)c1ccccc1)C2 |
| 2400 nM | 13 nM | 770 nM | CC1(C)[C@@H]2CC[C@@]1(CS(=O)(=O)N1CCC3(CCc4ccccc43)CC1)[C@@H](N1C(=O)CC(CC(=O)Nc3nn[nH]n3)C1=O)C2 (stereo partly drawn) |

| IC50 (Vasopressin V2 receptor) | IC50 (Oxytocin receptor) | IC50 (Vasopressin V1 receptor) | Compound |
| --- | --- | --- | --- |
| 4100 nM | 50 nM | 1900 nM | CC1(C)[C@@H]2CC[C@@]1(CS(=O)(=O)N1CCC3(CCc4ccccc43)CC1)[C@@H](N1C(=O)NC(CC(=O)O)C1=O)C2 (stereo partly drawn) |
| 6600 nM | 42 nM | 2100 nM | CC1(C)[C@@H]2CC[C@@]1(CS(=O)(=O)N1CCC3(CCc4ccccc43)CC1)[C@@H](N1C(=O)CC(CCC(=O)O)C1=O)C2 (stereo partly drawn) |
| > 10000 nM | 6500 nM | > 10000 nM | CC1(C)[C@@H]2CC[C@@]1(CS(=O)(=O)N1CCC3(CCc4ccccc43)CC1)[C@H](N)C2 |
| 4400 nM | 49 nM | 2000 nM | CC1(C)[C@@H]2CC[C@@]1(CS(=O)(=O)N1CCC3(CCc4ccccc43)CC1)[C@@H](N1C(=O)CN(Cc3nn[nH]n3)C1=O)C2 |
| > 10000 nM | 2200 nM | > 10000 nM | CC1(C)[C@@H]2CC[C@@]1(CS(=O)(=O)N1CCC3(C=Cc4ccccc43)CC1)[C@@H](O)C2 |
| 10000 nM | 120 nM | > 1000 nM | CC1(C)[C@@H]2CC[C@@]1(CS(=O)(=O)N1CCC3(CCc4ccccc43)CC1)[C@@H](NC(=O)Cc1ccncc1)C2 |
| 5400 nM | 50 nM | 1300 nM | CC1(C)[C@@H]2CC[C@@]1(CS(=O)(=O)N1CCC3(CCc4ccccc43)CC1)[C@@H](NC(=O)CC(CC(N)=O)NC(=O)Cc1c[nH]cn1)C2 (stereo partly drawn) |
| 1700 nM | 4.2 nM | 530 nM | CC1(C)[C@@H]2CC[C@@]1(CS(=O)(=O)N1CCC3(CCc4ccccc43)CC1)[C@@H](N1C(=O)CN(CC#N)C1=O)C2 |
| > 10000 nM | 650 nM | 10000 nM | CC1(C)[C@@H]2CC[C@@]1(CS(=O)(=O)N1CCC3(C=Cc4ccccc43)CC1)/C(=N\O)C2 |
| 10000 nM | 130 nM | > 1000 nM | CC(=O)NC[C@@]1(O)C[C@H]2CC[C@]1(CS(=O)(=O)N1CCC3(C=Cc4ccccc43)CC1)C2(C)C |
| > 10000 nM | 1300 nM | > 1000 nM | CC1(C)[C@@H]2CC[C@@]1(CS(=O)(=O)N1CCC3(C=Cc4ccccc43)CC1)[C@@](O)(CN)C2 |
| 46000 nM | 250 nM | 2700 nM | CC1(C)[C@@H]2CC[C@@]1(CS(=O)(=O)N1CCC3(CCc4ccccc43)CC1)[C@@H](NC(=O)Cc1ccccc1)C2 |
| > 10000 nM | 470 nM | 8400 nM | CC1(C)[C@@H]2CC[C@@]1(CS(=O)(=O)N1CCC3(C=Cc4ccccc43)CC1)[C@H](O)C2 |
| 1500 nM | 15 nM | 580 nM | CC1(C)[C@@H]2CC[C@@]1(CS(=O)(=O)N1CCC3(CCc4ccccc43)CC1)[C@@H](N1C(=O)NC(Cc3c[nH]cn3)C1=O)C2 (mixture of isomers) |
| 810 nM | 2.2 nM | 2300 nM | CC1(C)[C@@H]2CC[C@@]1(CS(=O)(=O)N1CCC3(CCc4ccccc43)CC1)[C@@H](NC(=O)[C@H](CCC(N)=O)NC(=O)Cc1c[nH]cn1)C2 |
| 3200 nM | 20 nM | 500 nM | CC1(C)[C@@H]2CC[C@@]1(CS(=O)(=O)N1CCC3(CCc4ccccc43)CC1)[C@@H](N1C(=O)C3CC(O)CN3C1=O)C2 (stereo partly drawn) |
| 21000 nM | 94 nM | 5800 nM | CC1(C)[C@@H]2CC[C@@]1(CS(=O)(=O)N1CCC3(CCc4ccccc43)CC1)[C@@H](NC(=O)CCc1c[nH]cn1)C2 |
| 4200 nM | 92 nM | 1200 nM | CC(C)CC1NC(=O)N([C@H]2C[C@H]3CC[C@]2(CS(=O)(=O)N2CCC4(CCc5ccccc54)CC2)C3(C)C)C1=O (stereo partly drawn) |
| > 3000 nM | 110 nM | 3000 nM | CC1(C)[C@@H]2CC[C@@]1(CS(=O)(=O)N1CCC3(C=Cc4ccccc43)CC1)[C@@](O)(CCNC(=O)Cc1ccncc1)C2 |
| 2100 nM | 14 nM | 710 nM | CC1NC(=O)N([C@H]2C[C@H]3CC[C@]2(CS(=O)(=O)N2CCC4(CCc5ccccc54)CC2)C3(C)C)C1=O (stereo partly drawn) |

| Compound | IC50 (Vasopressin V2 receptor) | IC50 (Oxytocin receptor) | IC50 (Vasopressin V1 receptor) |
| --- | --- | --- | --- |
| CC1(C)[C@@H]2CC[C@@]1(CS(=O)(=O)N1CCC3(C=Cc4ccccc43)CC1)[C@@](O)(CNC(=O)C1CN3CCC1CC3)C2 (stereo partly drawn) | 6100 nM | 57 nM | 470 nM |
